# Experimental data: ChEMBL document CHEMBL1821641, “Synthesis and biological evaluation of 1-substituted-3(5)-(6-methylpyridin-2-yl)-4-(quinoxalin-6-yl)pyrazoles as transforming growth factor-β type 1 receptor kinase inhibitors” (Eur J Med Chem, 2011)
# Legend:
# [1] = target: T1, TGF-beta receptor type-1 (Homo sapiens, UniProt P36897); assay: Inhibition of human recombinant GST-fused ALK5 expressed in insect Sf9 cells using casein as substrate by radiometric kinase assay
# T1 sequence (P36897 whole entry): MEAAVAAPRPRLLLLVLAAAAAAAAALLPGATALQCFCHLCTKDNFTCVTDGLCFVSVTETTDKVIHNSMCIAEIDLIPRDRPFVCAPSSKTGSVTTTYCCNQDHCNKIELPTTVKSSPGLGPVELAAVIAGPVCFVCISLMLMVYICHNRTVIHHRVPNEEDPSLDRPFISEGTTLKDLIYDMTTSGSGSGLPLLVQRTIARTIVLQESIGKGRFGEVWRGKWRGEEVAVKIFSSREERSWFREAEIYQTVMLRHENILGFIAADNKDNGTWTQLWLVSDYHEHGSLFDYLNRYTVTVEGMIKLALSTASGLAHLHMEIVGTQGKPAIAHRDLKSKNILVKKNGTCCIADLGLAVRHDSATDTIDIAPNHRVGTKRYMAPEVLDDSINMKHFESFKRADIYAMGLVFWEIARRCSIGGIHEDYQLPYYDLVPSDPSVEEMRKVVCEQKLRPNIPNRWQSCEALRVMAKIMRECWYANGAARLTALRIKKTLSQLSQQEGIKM
# [2] = target: Mitogen-activated protein kinase 14 (Homo sapiens, UniProt Q16539); assay: Inhibition of human recombinant p38alpha expressed in Escherichia coli using ATF2 as substrate by radiometric kinase assay
# [3] = species on record: Homo sapiens; assay: Selectivity index, ratio of IC50 for human recombinant p38alpha to IC50 for human recombinant ALK5
# How it was run: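 Ratio of IC50 values from two radiometric (33P) protein kinase assays run by a contract lab. ALK5 assay: human recombinant GST-fusion kinase domain expressed in Sf9 cells via baculovirus, with casein as substrate. p38α assay: untagged human recombinant enzyme expressed in E. coli and Ni-agarose purified, with ATF2 as substrate, tested up to 1 μM. Index = IC50 p38α / IC50 ALK5.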
# [4] = Chemical stability of compound; type: physicochemical
# Sequence of Mitogen-activated protein kinase 14 (Q16539 whole entry): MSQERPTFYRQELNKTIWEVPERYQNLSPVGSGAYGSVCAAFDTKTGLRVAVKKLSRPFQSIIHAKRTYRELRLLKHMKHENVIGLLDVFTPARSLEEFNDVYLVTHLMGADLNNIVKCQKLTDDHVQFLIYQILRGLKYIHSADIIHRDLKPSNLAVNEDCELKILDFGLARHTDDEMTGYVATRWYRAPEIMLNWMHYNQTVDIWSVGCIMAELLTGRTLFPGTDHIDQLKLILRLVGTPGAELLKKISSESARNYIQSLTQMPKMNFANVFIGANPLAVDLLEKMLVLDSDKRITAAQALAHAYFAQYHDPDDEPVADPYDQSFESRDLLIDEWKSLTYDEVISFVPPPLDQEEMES
SMILES,IC50 [1] [nM],IC50 [2] [nM],Ratio IC50 [3],Stability [4]
Cc1cccc(-c2nn(CC(=S)Nc3ccccc3)cc2-c2ccc3nc(C)c(C)nc3c2)n1,> 1000,> 1000,,
Cc1cccc(-c2nn(CC(=O)Nc3cccc(C(N)=O)c3)cc2-c2ccc3nccnc3c2)n1,48,> 1000,> 21,
Cc1cccc(-c2nn(CC(=O)Nc3cccc(C(N)=O)c3)cc2-c2ccc3nc(C)c(C)nc3c2)n1,> 1000,> 1000,,
Cc1cccc(-c2nn(CC(=O)Nc3ccccc3)cc2-c2ccc3nccnc3c2)n1,38,> 1000,> 26,
Cc1cccc(-c2c(-c3ccc4nccnc4c3)cnn2CC(=O)Nc2cccc(C#N)c2)n1,737,> 1000,> 1,
Cc1cccc(-c2nn(CC(=O)Nc3ccccc3)cc2-c2ccc3nc(C)c(C)nc3c2)n1,> 1000,> 1000,,
Cc1cccc(-c2c(-c3ccc4nc(C)c(C)nc4c3)cnn2CC(=O)Nc2cccc(C#N)c2)n1,> 1000,> 1000,,
Cc1cccc(-c2[nH]c(Cc3cccc(C(N)=O)c3)nc2-c2ccc3nccnc3c2)n1,,,28,
Cc1cccc(-c2nn(CCC(=O)Nc3ccccc3)cc2-c2ccc3nccnc3c2)n1,82,> 1000,> 12,
Cc1cccc(-c2c(-c3ccc4nccnc4c3)cnn2CC(=O)Nc2ccccc2)n1,143,> 1000,> 7,
Cc1cccc(-c2nn(CC(=S)Nc3cccc(C#N)c3)cc2-c2ccc3nccnc3c2)n1,26,> 1000,> 38,
Cc1cccc(-c2c(-c3ccc4nc(C)c(C)nc4c3)cnn2CC(=O)Nc2ccccc2)n1,> 1000,> 1000,,
Cc1cccc(-c2nn(CC(=O)Nc3cccc(C#N)c3)cc2-c2ccc3nc(C)c(C)nc3c2)n1,> 1000,> 1000,,
Cc1cccc(-c2nn(CC(=S)Nc3cccc(C#N)c3)cc2-c2ccc3nc(C)c(C)nc3c2)n1,> 1000,> 1000,,
Cc1cccc(-c2nn(CCC(=O)Nc3cccc(C#N)c3)cc2-c2ccc3nc(C)c(C)nc3c2)n1,> 1000,> 1000,,
Cc1cccc(-c2nn(CC(=S)Nc3ccccc3)cc2-c2ccc3nccnc3c2)n1,13,> 1000,> 77,Stable
Cc1cccc(-c2nn(CC(=O)Nc3cccc(C#N)c3)cc2-c2ccc3nccnc3c2)n1,153,> 1000,> 7,
